In the library only some 3.7% were active in any assay of this set; here they are far more common.
KCNK9 block = human KCNK9 channel inhibition; HEK293 KCNK9, FluxOR thallium flux fluorescence; active compounds read low; B-score at 10 µM; actives 1.2% (n = 310,000); AID 488922;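 active = ratio B-score over 3 SD below the library mean, with starting fluorescence within 5 SD of its mean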;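 also: negative B-score means less thallium flux so channel inhibition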
Kir21 block = Kir2.1 (mouse) channel inhibition; AID 1672; P35561; actives 0.85% (n = 310,000); HEK293-Kir2.1, FluxOR thallium flux fluorescence; active compounds read low; B-score at 10 µM;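 active = fluorescence ratio B-score at or below minus 3 SD of library scores, with starting-brightness B-score within 2 SD, cut at about -4.2 in these data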;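 also: channel flux triggered by added potassium and thallium sulfate stimulus; B-score of peak minus minimum fluorescence over baseline after thallium stimulus; more negative B-score means stronger Kir2.1 block with less thallium influx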
Target sequence (P35561 whole entry, looked up): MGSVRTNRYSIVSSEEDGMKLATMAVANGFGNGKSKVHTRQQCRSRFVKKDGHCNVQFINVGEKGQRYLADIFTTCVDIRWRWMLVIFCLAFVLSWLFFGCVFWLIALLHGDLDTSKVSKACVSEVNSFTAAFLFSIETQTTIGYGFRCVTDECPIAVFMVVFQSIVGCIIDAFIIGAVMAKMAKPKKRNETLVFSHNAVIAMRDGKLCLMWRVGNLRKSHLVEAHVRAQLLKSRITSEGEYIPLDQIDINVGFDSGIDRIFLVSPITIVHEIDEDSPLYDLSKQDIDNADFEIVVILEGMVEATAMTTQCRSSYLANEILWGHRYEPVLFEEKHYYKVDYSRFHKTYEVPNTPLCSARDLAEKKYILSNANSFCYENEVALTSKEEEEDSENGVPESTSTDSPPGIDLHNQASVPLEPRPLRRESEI
KCNQ1 block = inhibitors of human KCNQ1 potassium channel; P51787; actives 1.3% (n = 310,000); AID 2642; B-score at 10 µM; CHO-K1 KCNQ1, FluxOR thallium flux fluorescence; active compounds read high;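 active = compounds whose thallium flux B-score, printed positive for inhibition, exceeds three library SD while starting fluorescence stays within three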;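 also: channel opened by potassium depolarization with thallium stimulus after 20 min compound exposure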
KCNQ1 act = potentiates or activates the human KCNQ1 potassium channel; P51787; CHO-K1 KCNQ1, thallium flux FluxOR fluorescence; active compounds read high; B-score at 10 µM; actives 0.35% (n = 310,000); AID 2648;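 active = fluorescence ratio B-score, a plate-corrected score, at least three library SD, with initial intensity B-score within 5 SD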
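Material: CHO-K1 cells stably expressing KCNQ1. Medium: assay buffer for compound exposure, DMSO matched across wells. Reagent: K+/Tl+ depolarizing stimulus. Compound dosing: single-concentration screen. Times: 37 °C overnight plating, 90-min dark dye load, 20-min compound pretreatment. Technique: FluxOR Tl+ flux fluorescence.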
KCNK3 inh = human KCNK3 channel inhibition, primary screen | O14649 | CHO-KCNK3 thallium flux, FluxOR fluorescence; active compounds read low | B-score at 10 µM | actives 0.84% (n = 340,000);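 active = B-score under library mean minus 4 SD, starting fluorescence ratio at most library mean plus 5 SD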;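 also: more negative B-score means stronger inhibition of thallium flux through KCNK3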
hERG rescue = compounds protecting human hERG from proarrhythmic drug block; Q12809; AID 1511; CHO-hERG, FluxOR thallium flux, dofetilide IC70 present; activation (rescue from dofetilide block), less the hit threshold, % at 10 µM; actives 0.51% (n = 310,000);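 active = activation above the mean of controls blocked by dofetilide plus 5 SD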;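 also: thallium influx through hERG after potassium depolarization seen as dye fluorescence rise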
* hit, by the source's call; i = inactive; nt = not tested or not shown.

SMILES	KCNK9 block	Kir21 block	KCNQ1 block	KCNQ1 act	KCNK3 inh	hERG rescue
Cc1cc(C(=O)CN2C(=O)C(=O)N(CC(C)C)C2=O)c(C)n1-c1ccccc1F	i	1.4	i	i	i	-15
Cc1csc(NC(=O)C2C3C=CC(C3)C2C(=O)O)n1 (configuration not stated)	i	-2.8	i	i	i	5.4*
CCN(CC(=O)Nc1ccc(NC(C)=O)cc1)C(=O)c1cc2c(s1)CCCC2	nt	nt	nt	nt	i	nt
C=CCn1c(SCC(=O)c2c(N)n(C)c(=O)n(C)c2=O)nnc1-c1ccoc1C	nt	nt	nt	nt	i	nt
O=c1[nH]c(C(Cl)(Cl)Cl)nc2ccc3ccccc3c12	i	0.06	i	25*	i	5.1*
CCCCCCCNC(=O)C1(CC2CC(c3cccc(Br)c3)=NO2)CCNCC1 (configuration not stated)	i	-11*	i	i	i	-20
Cc1cc(C)n(C(=O)/C(C#N)=N/Nc2cc(Cl)cc(Cl)c2)n1	i	-1.6	8*	i	i	-20
CC(CCc1ccccc1)NCc1cccc2ccccc12 (configuration not stated)	i	-9.7*	i	i	i	-12
CCOc1ccccc1NC(=O)c1ccccc1-c1ccccc1	i	-4.8*	i	i	i	-4
CCOC(=O)N1CCN(S(=O)(=O)c2c[nH]c(C(=O)OC)c2)CC1	i	1	i	i	i	-11
CCc1ccc(NS(=O)(=O)c2ccc3c(c2)CCN3C(=O)CCC(=O)O)cc1	i	0.93	i	i	i	-7
CCOc1ccc(/C=C/C(O)=C2/C(=O)NC3(C)CC2c2ccccc2O3)cc1OC (configuration not stated)	i	-0.65	i	i	i	-2
COc1cc(/C=C2\SC(=Nc3ccccc3)NC2=O)cc(Cl)c1O	i	-3.3	i	i	i	-1
CCCCCCn1c(C(C)NC(=O)c2ccco2)nc2ccccc21 (configuration not stated)	i	-9*	i	i	i	-7
CCc1nc(C)cn1S(=O)(=O)c1cc(Br)c(C)cc1OC	i	-12*	i	i	i	-13
COCCCNC(=O)/C(C#N)=c1\s/c(=C\c2ccccc2OC(F)F)c(=O)n1CCCOC	i	-1.1	i	i	i	-6
CC(=O)Nc1cccc(CNCc2cccc(NC(C)=O)c2)c1	i	1	i	i	i	-9
COc1ccc(CNC(C)CCc2ccccc2)cc1 (configuration not stated)	i	-6.3*	i	i	i	-11
O=C(c1ccc(Cl)cc1)C1C2C(=O)N(c3ccccc3)C(=O)C2C2CCCN21 (configuration not stated)	i	-2.1	i	i	i	-16
O=C(COc1ccccc1/C=C1\SC(=O)NC1=O)Nc1ccc(F)cc1	i	-0.83	i	i	i	-1
O=C(OCC(=O)N1CCN(c2ccccc2)CC1)c1ccc(O)cc1O	i	0.79	i	i	i	-8
COC(=O)C1=NN(C(=O)c2ccc(C)cc2)C(O)(c2ccc(Cl)cc2)C1 (configuration not stated)	i	-0.43	i	37*	nt	50*
CCOC(=O)/C(=N\Nc1ccccc1Cl)N1CCN(Cc2ccccc2)CC1	-8*	0.43	7*	i	i	-6
Cc1cccc(OCCn2c(=S)[nH]c3ccccc32)c1	i	-1.5	i	i	i	-1
CCCSC1=C(C#N)C(c2cccs2)C(C(=O)Nc2ccccc2)=C(C)N1 (configuration not stated)	i	-2.3	12*	i	i	-14
O=C(Nc1nc(-c2cccc([N+](=O)[O-])c2)cs1)C(c1ccccc1)c1ccccc1	i	0.34	11*	i	i	-10
Cc1cc(C(=O)COC(=O)c2ccccc2O)c(C)n1Cc1cccs1	i	-0.61	i	i	i	-11
CSc1nnc(-c2sccc2OCc2ccc(C)cc2)n1C	i	-4.3*	i	i	i	-7
CC(C)(C)Cc1nnc(NC(=O)c2ccco2)s1	i	-1.3	i	i	i	18*
COc1cccc(OC)c1/C(O)=C(\C#N)c1nc2ccccc2[nH]1	-7.7*	0.91	i	i	i	-3
